Measurements reported in ChEMBL document CHEMBL1157793, “Synthesis and antitumor activity of 1,5-disubstituted 1,2,4-triazoles as cis-restricted combretastatin analogues” (J Med Chem, 2010).

Assays:
Type in all cases: functional, cell-based
A549 = test: Antiproliferative activity against human A549 cells after 72 hrs by MTT assay; conditions: A549, 72 h
MCF7 = test: Antiproliferative activity against human MCF7 cells after 72 hrs by MTT assay; conditions: MCF7, 72 h
Jurkat = test: Antiproliferative activity against human Jurkat cells after 72 hrs by MTT assay
How it was run: (§1)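 Cells seeded at 8×10^3 per well (Jurkat, HL-60, K562 in RPMI-1640; MCF7, A549, HeLa in DMEM; all with 10% FBS, penicillin/streptomycin), incubated 18 h at 37 °C, 5% CO2, then exposed to compound at varying concentrations in complete medium for 72 h.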

K562 = test: Antiproliferative activity against human K562 cells after 72 hrs by MTT assay; conditions: K562, 72 h; how it was run: as §1
HL-60 = test: Antiproliferative activity against human HL60 cells after 72 hrs by MTT assay; conditions: HL-60, 72 h
HeLa = test: Antiproliferative activity against human HeLa cells after 72 hrs by MTT assay

Measured: IC50

COc1ccccc1-c1ncnn1-c1cc(OC)c(OC)c(OC)c1
> 10 µM: all assays above

COc1cc(-n2ncnc2-c2cccc(Cl)c2)cc(OC)c1OC
> 10 µM: all assays above

COc1cc(-n2ncnc2-c2ccc(OC(F)(F)F)cc2)cc(OC)c1OC
> 10 µM: all assays above

COc1cc(-c2ncnn2-c2ccc([N+](=O)[O-])cc2)cc(OC)c1OC
> 10 µM: all assays above

COc1cc(-c2ncnn2-c2cccc(N)c2)cc(OC)c1OC
> 10 µM: all assays above

COc1cccc(-c2ncnn2-c2cc(OC)c(OC)c(OC)c2)c1
> 10 µM: all assays above

COc1cc(-c2ncnn2-c2ccc(Cl)cc2Cl)cc(OC)c1OC
> 10 µM: all assays above

COc1cc(-n2ncnc2-c2cccc([N+](=O)[O-])c2)cc(OC)c1OC
> 10 µM: all assays above

COc1cc(-c2ncnn2-c2ccc(F)cc2)cc(OC)c1OC
> 10 µM: all assays above

COc1cc(-c2ncnn2-c2cccc([N+](=O)[O-])c2)cc(OC)c1OC
> 10 µM: all assays above

COc1cc(-c2ncnn2-c2ccc(Cl)cc2)cc(OC)c1OC
> 10 µM: all assays above

COc1cc(-n2ncnc2-c2ccc(Cl)c(Cl)c2)cc(OC)c1OC
> 10 µM: all assays above

COc1cc(-n2ncnc2-c2cccc(F)c2)cc(OC)c1OC
> 10 µM: all assays above

COc1cc(-n2ncnc2-c2ccccc2)cc(OC)c1OC
> 10 µM: all assays above

COc1cc(-c2ncnn2-c2ccc(Cl)c(Cl)c2)cc(OC)c1OC
> 10 µM: all assays above

COc1cc(-n2ncnc2-c2ccc(Cl)cc2)cc(OC)c1OC
> 10 µM: all assays above

CCOc1ccccc1-c1ncnn1-c1cc(OC)c(OC)c(OC)c1
> 10 µM: all assays above

COc1cc(-c2ncnn2-c2cccc(F)c2)cc(OC)c1OC
> 10 µM: all assays above

COc1cc(-n2ncnc2-c2ccc(F)cc2)cc(OC)c1OC
> 10 µM: all assays above
